Test results reported in ChEMBL document CHEMBL1671809, “Discovery of phosphoric acid mono-{2-[(E/Z)-4-(3,3-dimethyl-butyrylamino)-3,5-difluoro-benzoylimino]-thiazol-3-ylmethyl} ester (Lu AA47070): a phosphonooxymethylene prodrug of a potent and selective hA(2A) receptor antagonist” (J Med Chem, 2011).

Assays:
[1] = Apparent permeability from basolateral to apical side in human Caco2 cells at 1 uM after 21 to 28 days; assay type: ADME, cell-based; conditions: caco-2
Summary of the method: (§1)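 Caco-2 cells grown 21-28 days on permeable filters. A 2 mM DMSO stock was diluted into Hanks-HEPES pH 7.4. Dosing solution went into the apical (A-B) or basolateral (B-A) chamber, and the opposite chamber was sampled over 240 min with buffer replacement. Efflux ratio = Papp,B-A/Papp,A-B. Mean ± SD, n = 3.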

[2] = Primary phase half life in Sprague-Dawley rat at 0.5 mg/kg, iv and 1 mg/kg, po; assay type: ADME, organism-based; conditions: in vivo
Summary of the method: (§2)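 Awake Sprague-Dawley rats carrying a carotid catheter were dosed with 0.5 mg/kg iv or 1 mg/kg po in aqueous 25% cremophore, n = 3 per route. Ten 100 μL blood samples were collected automatically over 20 h. Plasma was assayed by HTLC-MS/MS. Parameters came from a two-compartment model with first-order absorption (po) and elimination.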

[3] = molecular target: Cytochrome P450 3A4 (Homo sapiens, UniProt P08684); experiment: Inhibition of recombinant CYP3A4 after 30 mins; assay type: ADME
Summary of the method: (§3)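 Recombinant CYP supersomes incubated in phosphate buffer with eight compound concentrations (40-0.02 μM) and fluorogenic substrates. CYP3A4: resorufin benzyl ether 100 μM, 30 min. Fluorescent metabolite read; IC50 relative to uninhibited controls.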

[4] = tested on: Mus musculus; experiment: Reversal of haloperidol-induced hypolocomotion in po dosed NMRI mouse administered 30 mins before haloperidol challenge measured for 20 mins; assay type: functional
Summary of the method: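 Male NMRI mice (n = 8/group) were given compound po in 25% cremophor/saline, then haloperidol 0.63 mg/kg sc 30 min later. After 15 min they went into photocell activity boxes, and locomotion was recorded for 20 min. ED50 by sigmoidal fit with top 100 and bottom 0.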

[5] = Tmax in Sprague-Dawley rat at 1 mg/kg, po; assay type: ADME, organism-based; design: dose 1 mg/kg, route oral; conditions: in vivo; summary of the method: as §2
[6] = Intrinsic clearance in dog hepatocytes at 0.2 uM after 60 mins; assay type: ADME, cell-based, Canis lupus familiaris, Liver, Hepatocyte; conditions: 1 h
Summary of the method: (§4)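 Pooled cryopreserved hepatocytes: human (three donors), male Sprague-Dawley rat (two donors), male beagle dog (two donors). Cells at 10^6/mL in DMEM with 5 mM HEPES, 37 C, 15 min preincubation; compound at 0.2 μM. Samples at 0-60 min, depletion by LC-MS/MS. t1/2 scaled to CLint with 120 (human, rat) or 240 (dog) million cells/g liver. n = 1.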

[7] = molecular target: Cytochrome P450 2C9 (Homo sapiens, UniProt P11712); experiment: Inhibition of recombinant CYP2C9 after 45 mins; assay type: ADME
[8] = molecular target: T1, Adenosine receptor A3 (Homo sapiens) (UniProt P0DMS8); experiment: Displacement of [3H]-AB-MECA from human recombinant adenosine A3 receptor expressed in CHO-K1 cells at 10 uM after 60 mins; assay type: cell-based
T1 sequence (whole entry): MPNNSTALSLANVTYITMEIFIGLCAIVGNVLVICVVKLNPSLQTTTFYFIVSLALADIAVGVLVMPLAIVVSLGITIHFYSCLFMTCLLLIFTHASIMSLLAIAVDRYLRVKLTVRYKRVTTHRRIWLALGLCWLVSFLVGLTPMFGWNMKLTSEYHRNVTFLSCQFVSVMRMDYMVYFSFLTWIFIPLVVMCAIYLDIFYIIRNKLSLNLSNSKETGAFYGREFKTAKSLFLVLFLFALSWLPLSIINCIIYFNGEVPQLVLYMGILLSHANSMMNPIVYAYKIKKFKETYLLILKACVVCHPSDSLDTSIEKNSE

[9] = molecular target: T2, Adenosine receptor A2b (Homo sapiens, UniProt P29275); experiment: Displacement of [3H]-MRS1754 from human recombinant adenosine A2B receptor expressed in HEK293 cells after 120 mins
T2 sequence (P29275 whole entry): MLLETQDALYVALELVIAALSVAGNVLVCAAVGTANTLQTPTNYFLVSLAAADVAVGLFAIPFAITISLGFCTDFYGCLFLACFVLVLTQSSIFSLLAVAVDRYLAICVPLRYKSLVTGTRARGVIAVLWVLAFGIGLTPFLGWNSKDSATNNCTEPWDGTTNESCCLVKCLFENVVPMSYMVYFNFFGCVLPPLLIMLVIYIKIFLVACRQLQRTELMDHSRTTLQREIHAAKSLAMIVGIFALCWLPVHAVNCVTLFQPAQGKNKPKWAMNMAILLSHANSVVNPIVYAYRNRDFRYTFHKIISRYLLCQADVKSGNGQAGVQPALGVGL

[10] = tested on: Hepatocyte; experiment: Intrinsic clearance in rat hepatocytes at 0.2 uM after 60 mins; assay type: ADME, cell-based, Liver; conditions: 1 h; summary of the method: as §4
[11] = Ratio of drug level whole brain to plasma in abcb1a-deficient mouse at 1 mg/kg, po after 50 mins
[12] = molecular target: T3, Cytochrome P450 1A2 (Homo sapiens, UniProt P05177); experiment: Inhibition of recombinant CYP1A2 after 28 mins; assay type: ADME
T3 sequence (P05177 whole entry): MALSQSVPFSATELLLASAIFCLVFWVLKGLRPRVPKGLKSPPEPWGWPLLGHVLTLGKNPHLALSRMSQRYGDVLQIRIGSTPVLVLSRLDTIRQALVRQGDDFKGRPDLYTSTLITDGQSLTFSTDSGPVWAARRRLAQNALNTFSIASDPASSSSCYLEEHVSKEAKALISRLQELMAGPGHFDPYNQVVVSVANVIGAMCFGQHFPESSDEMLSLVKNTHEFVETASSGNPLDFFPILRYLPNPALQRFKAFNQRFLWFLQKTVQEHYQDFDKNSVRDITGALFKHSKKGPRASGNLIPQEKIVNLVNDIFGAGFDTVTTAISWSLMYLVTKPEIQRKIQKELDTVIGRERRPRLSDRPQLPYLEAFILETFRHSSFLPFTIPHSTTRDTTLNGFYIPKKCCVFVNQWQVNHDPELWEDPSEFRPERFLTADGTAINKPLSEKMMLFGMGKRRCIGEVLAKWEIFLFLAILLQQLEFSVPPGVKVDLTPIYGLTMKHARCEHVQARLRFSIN
Summary of the method: as §3, with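 “substrates. CYP1A2: 7-ethoxy-3-cyanocoumarin 10 μM, 28 min. CYP2C19: same substrate 50 μM, 45 min. CYP2D6: AMMC 3 μM, 45 min.” for “substrates.”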

[13] = molecular target: Cytochrome P450 2C19 (Homo sapiens, UniProt P33261); experiment: Inhibition of recombinant CYP2C19 after 45 mins; assay type: ADME
Summary of the method: as §3, with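 “substrates. CYP1A2: 7-ethoxy-3-cyanocoumarin 10 μM, 28 min. CYP2C19: same substrate 50 μM, 45 min. CYP2D6: AMMC 3 μM, 45 min.” for “substrates.”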

[14] = tested on: Mus musculus; experiment: Displacement of [3H]SCH58261 from po dosed NMRI mouse striatum by liquid scintillation counting; assay type: functional
[15] = Protein binding in rat serum at 1 uM after 60 mins by LC/MS-MS; assay type: ADME, cell-free; conditions: read-out: PPB (converted)
[16] = Apparent permeability from apical to basolateral side in human Caco2 cells at 1 uM after 21 to 28 days; assay type: ADME, cell-based; conditions: caco-2; summary of the method: as §1
[17] = Terminal half life in Sprague-Dawley rat at 0.5 mg/kg, iv and 1 mg/kg, po; assay type: ADME, organism-based; conditions: in vivo; summary of the method: as §2
[18] = tested on: Hepatocyte; experiment: Intrinsic clearance in human hepatocytes at 0.2 uM after 60 mins; assay type: ADME, cell-based, Liver; conditions: 1 h; summary of the method: as §4
[19] = molecular target: Cytochrome P450 2D6 (Homo sapiens, UniProt P10635); experiment: Inhibition of recombinant CYP2D6 after 45 mins; assay type: ADME
Summary of the method: as §3, with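 “substrates. CYP1A2: 7-ethoxy-3-cyanocoumarin 10 μM, 28 min. CYP2C19: same substrate 50 μM, 45 min. CYP2D6: AMMC 3 μM, 45 min.” for “substrates.”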

Cytochrome P450 2D6, sequence (P10635 whole entry): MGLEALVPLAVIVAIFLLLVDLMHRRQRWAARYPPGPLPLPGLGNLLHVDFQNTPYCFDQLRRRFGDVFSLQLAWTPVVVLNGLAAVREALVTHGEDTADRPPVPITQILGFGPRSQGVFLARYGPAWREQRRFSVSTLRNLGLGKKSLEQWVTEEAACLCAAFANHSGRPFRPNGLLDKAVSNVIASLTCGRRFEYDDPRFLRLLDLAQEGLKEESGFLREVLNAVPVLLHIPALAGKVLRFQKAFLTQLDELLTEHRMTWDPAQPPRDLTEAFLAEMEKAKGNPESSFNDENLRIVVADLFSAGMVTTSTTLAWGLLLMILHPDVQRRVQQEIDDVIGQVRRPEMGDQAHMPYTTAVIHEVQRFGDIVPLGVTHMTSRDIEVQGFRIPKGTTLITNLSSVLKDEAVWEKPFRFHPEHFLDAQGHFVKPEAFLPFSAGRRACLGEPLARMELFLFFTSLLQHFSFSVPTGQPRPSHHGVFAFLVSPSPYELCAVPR
Cytochrome P450 2C9, sequence (P11712 whole entry): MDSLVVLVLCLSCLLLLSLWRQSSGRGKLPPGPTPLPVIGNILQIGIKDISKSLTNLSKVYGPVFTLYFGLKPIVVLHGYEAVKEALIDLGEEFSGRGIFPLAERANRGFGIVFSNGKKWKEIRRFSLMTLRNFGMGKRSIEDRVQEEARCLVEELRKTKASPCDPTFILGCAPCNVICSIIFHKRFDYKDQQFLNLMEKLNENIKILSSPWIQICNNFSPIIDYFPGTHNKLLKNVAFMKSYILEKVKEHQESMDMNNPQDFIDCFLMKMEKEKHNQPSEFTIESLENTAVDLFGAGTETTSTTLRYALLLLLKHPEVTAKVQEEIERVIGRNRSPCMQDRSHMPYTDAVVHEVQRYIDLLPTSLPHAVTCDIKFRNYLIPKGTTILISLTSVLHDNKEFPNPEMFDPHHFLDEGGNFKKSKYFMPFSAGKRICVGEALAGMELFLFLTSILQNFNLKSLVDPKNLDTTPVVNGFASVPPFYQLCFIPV
Cytochrome P450 3A4, sequence (P08684 whole entry): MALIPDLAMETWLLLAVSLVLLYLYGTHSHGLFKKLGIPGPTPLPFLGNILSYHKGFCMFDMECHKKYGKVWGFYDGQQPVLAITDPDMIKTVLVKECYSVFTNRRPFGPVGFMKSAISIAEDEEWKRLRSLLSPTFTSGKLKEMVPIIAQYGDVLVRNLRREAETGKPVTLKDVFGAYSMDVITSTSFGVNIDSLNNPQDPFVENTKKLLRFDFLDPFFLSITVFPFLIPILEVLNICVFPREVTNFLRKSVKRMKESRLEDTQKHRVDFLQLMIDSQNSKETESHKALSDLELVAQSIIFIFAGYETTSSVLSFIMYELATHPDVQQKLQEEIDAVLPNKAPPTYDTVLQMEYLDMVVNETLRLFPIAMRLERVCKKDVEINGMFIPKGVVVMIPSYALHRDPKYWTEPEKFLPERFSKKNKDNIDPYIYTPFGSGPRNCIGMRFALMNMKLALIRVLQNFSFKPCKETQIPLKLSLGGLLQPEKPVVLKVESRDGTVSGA
Cytochrome P450 2C19, sequence (P33261 whole entry): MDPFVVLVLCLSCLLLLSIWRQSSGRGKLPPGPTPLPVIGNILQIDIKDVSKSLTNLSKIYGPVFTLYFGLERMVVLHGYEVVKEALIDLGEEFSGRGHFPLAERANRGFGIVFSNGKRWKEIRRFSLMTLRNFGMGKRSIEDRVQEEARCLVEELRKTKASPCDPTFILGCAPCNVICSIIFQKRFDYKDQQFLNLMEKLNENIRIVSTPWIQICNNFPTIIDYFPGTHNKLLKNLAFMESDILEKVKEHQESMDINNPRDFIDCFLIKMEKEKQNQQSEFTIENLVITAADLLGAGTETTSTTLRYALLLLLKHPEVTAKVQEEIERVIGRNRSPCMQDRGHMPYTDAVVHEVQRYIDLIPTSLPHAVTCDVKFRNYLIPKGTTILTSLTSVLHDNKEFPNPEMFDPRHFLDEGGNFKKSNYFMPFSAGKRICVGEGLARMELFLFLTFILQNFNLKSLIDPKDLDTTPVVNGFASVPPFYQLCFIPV

Papp B→A at 1 µM [1]: 67 ×10⁻⁶ cm/s
half-life [2]: 1.2 h
IC50 [3]: > 40 µM
Tmax [5]: 0.5 h
CL [6]: 346 mL/min
IC50 [7]: > 40 µM
inhibition [8]: 36%
Ki [9]: 0.26 µM
CL [10]: 12 mL/min
Kp at 50 min [11]: 0.8
IC50 [12]: > 40 µM
IC50 [13]: > 40 µM
Activity [14]: Dose-dependent effect
fraction unbound at 1 h, 1 µM [15]: 0.03
Papp A→B at 1 µM [16]: 88 ×10⁻⁶ cm/s
half-life [17]: 7.8 h
CL [18]: 600 mL/min
IC50 [19]: > 40 µM
SMILES: CC(C)(C)CC(=O)Nc1c(F)cc(C(=O)Nc2nccs2)cc1F
Activity [4]: Dose-dependent effect
ED50 [4]: 0.5 mg/kg
ED50 [14]: 1.1 mg/kg
